Results taken from ChEMBL document CHEMBL4513216, “Probing the Open Global Health Chemical Diversity Library for Multistage-Active Starting Points for Next-Generation Antimalarials” (ACS Infect Dis, 2020).

Assay: Toxicity liver stage against HepG2, at 10uM
Format: cell-based
Design: test concentration 10 uM, cell line HepG2-A16-CD81EGFP
Settings: human, HepG2-A16-CD81EGFP cells; read-out: INHIBITION
Summary of the method: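 Uninfected HepG2-A16-CD81EGFP cells, 3 × 10^3 per well, 1536-well, plated on prespotted compound at 10 μM final, parasite-free screening media added to match infected plates; puromycin 10 μM positive, DMSO 0.5% negative; run in parallel with 48 h PbLuc assay at 37 °C, 5% CO2; viability by CellTiter-Glo luminescence, normalized to controls.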

SMILES	cytotoxicity at 10 µM [%]
CSc1cccc(CN2CCC(CCC(=O)NC3CC3)CC2)c1	1.28
CC(=O)N1CCOC[C@H](Oc2ccc(C(F)(F)F)cc2)C1	2.65
Cc1cc2nc(CO[C@H]3CN(C4CCC4)C[C@H]3F)[nH]c2cc1C	1.56
COCCCNc1c(-c2ccc(C)cc2)c(=O)c1=O	12.5
CC(=O)c1cn(CC(=O)N[C@H](C(=O)O)C(C)C)c2ccccc12	-7.06
COCCc1nnc(NC(=O)Cc2ccccc2Cl)o1	-6.95
CN(C)CCO[C@@H]1CC[C@H]2[C@H]1OCCN2C(=O)c1ccccc1F	2.25
CNC(=O)C1(c2cnccn2)CCCN1C(=O)Cc1ccsc1 (stereo unspecified)	4.12
CN(C(=O)c1ccn(C)n1)[C@@H]1CCC[C@@H](Oc2ccccc2)[C@@H]1O	-10.3
O=C(c1ccno1)N1CCCC(c2ncncc2-c2ccncc2)C1 (stereo unspecified)	-19.9
O=C(c1ccncc1)N1CCCC(c2cc(C(F)F)n3ncnc3n2)C1 (stereo unspecified)	-4.45
Cn1ccnc1CN1CCOC(C)(C(=O)N2CCOCC2)C1 (stereo unspecified)	1.27
Oc1nc(N2CCOCC2)nc2c1CCN(Cc1ccccc1)CC2	-4.03
CCc1nc2ccccc2c(=O)n1CC1(O)CCN(C(=O)C(C)C)CC1	-24.3
CC(C)N1CCC(Cc2cncc(-c3cc(F)ccc3C(=O)O)n2)C1 (stereo unspecified)	-6.88
COc1cc(CN2C[C@H](OC)[C@]3(CCCO3)C2)ccc1F	-7.61
CC(C)OCCC(=O)NS(=O)(=O)N1CCOc2ccccc21	-0.955
CCc1oc(C(=O)N2CCCC(c3nnn[nH]3)C2)cc1C (stereo unspecified)	9.09
CNC(=O)NCC(=O)N(C)C(c1ccc(Cl)cc1)c1cccnc1 (stereo unspecified)	9.61
Cc1cc(C)c(NC(=O)Nc2cnn(CC(O)CN(C)C)c2)c(C)c1 (stereo unspecified)	12.5
CS(=O)(=O)CCNC(=O)Nc1ccc(Cl)cc1-n1cccc1	48.2
Cc1cc(OCCC(=O)NCc2ccc(F)cc2)nnc1C	4.4
O=C(NCC[S+]([O-])Cc1ccccc1)c1ccc2[nH]c(=O)[nH]c2c1 (stereo unspecified)	6.11

SMILES	cytotoxicity at 10 µM [%]
COCCCC(=O)Nc1cccnc1N1CCCCC1	-6.34
Cn1ncc2c(=O)[nH]c(N3CCCC3c3cccs3)nc21 (stereo unspecified)	-0.53
Cc1nc(C)c(C(=O)N2CCCc3c(F)cccc32)o1	-6.75
CC(Nc1ccc2c(c1)CCC2)c1nc(C2CC2)no1 (stereo unspecified)	7.92
CC(C)(C)OC(=O)N1CCC(C(=O)NC2CCS(=O)(=O)C2)CC1 (stereo unspecified)	-6.81
CN(C)c1ccc(C(=O)N(Cc2ccncc2)CC2CCCO2)nn1 (stereo unspecified)	14.2
Cc1nc(CNCC2CCCN(C(=O)OC(C)(C)C)C2)cs1 (stereo unspecified)	-18.2
NC(=O)NC(=O)CN1CCN(CC2CC2)c2ccccc21	11.7
Cc1occc1C(=O)N1CCOC2(CCCC2)C1	-10.9
CN(Cc1cnn(C)c1)S(=O)(=O)N1CCc2ccccc2C1	-6.47
CCCC(NC(=O)c1cscc1C)c1nnn[nH]1 (stereo unspecified)	19.5
Cc1ccc(OC2CCN(S(=O)(=O)N(C)C)CC2)nc1	7.68
CN1CC(C(=O)N2CCC(Oc3ccccc3Cl)CC2)CC1=O (stereo unspecified)	9.99
Cc1n[nH]c(C2CN(C(=O)c3csnn3)CCO2)n1 (stereo unspecified)	2.74
CCn1ncc2c1CCCC2NCc1cscn1 (stereo unspecified)	-2.42
Cc1nc(CN2CCN(C(C)C(=O)NC3CCCC3)CC2)cs1 (stereo unspecified)	-3.9
CCOCc1ccc(CNc2nc(OC)ncc2Cl)cc1	13.2
COc1ccc(-c2ccc(C(=O)NCCCC(N)=O)c(F)c2)c(F)c1	0.393
CNC(=O)C(C)(C)CNC(=O)Nc1ccc(C)cn1	0.973
CC(C)N(C)C(=O)c1ccc(Cl)c(NC(=O)CCN2C(=O)CCC2=O)c1	-2.63
Cc1ccccc1S(=O)(=O)NC(=O)C1(c2ccccc2)CCC1	-6.9
Cc1cc(C(=O)N2CCN(Cn3cc(Cl)cn3)CC2)c(C)o1	10.9
CSCc1cc(F)ccc1CNCc1cccnc1	-9.84

SMILES	cytotoxicity at 10 µM [%]
CCN(CC)S(=O)(=O)CCNC(=O)N(C)C(C)c1ccccn1 (stereo unspecified)	10.6
N#CCSCCCN1CCCC(C(=O)N2CCCCCC2)C1 (stereo unspecified)	4.01
CCS(=O)(=O)NC(C(=O)NC)c1ccc(F)c(F)c1 (stereo unspecified)	-9.06
N#Cc1cc(NC(=O)c2ccsc2)ccc1N1CCC(O)CC1	4.77
c1cnnc(N2CCCC2CNCc2nc3ccccc3o2)c1 (stereo unspecified)	-10.9
Cc1cnc(C(=O)N2CCCN(Cc3csc(C)n3)CC2)cn1	-16
CCOC[C@@H]1CCC[C@]12CN(S(=O)(=O)c1cn(C)cn1)CCO2	5.7
O=C(NCC1CC1)[C@H]1C[C@H]2OCC[C@H]2N(Cc2ccoc2)C1	-3.01
COCC1CN(C(=O)c2ccoc2C)Cc2nccn2C1 (stereo unspecified)	6.1
C[C@@H]1CN(C(=O)c2ccsc2)C[C@]12CCN(c1ccsc1)C2=O	1.88
CC(C)Nc1nc2c(s1)C(=O)CN(C)C2	-9.77
CC(C)CC(=O)N1CC(=O)c2sc(NCCc3ccccc3)nc2C1	-0.501
CCCc1ccc(CN2CCC3(CCC(=O)N(CCCOC)C3)CC2)o1	-1.53
O=C(c1cccc(C2CCNC2)c1)N1CCC(N2CCC(O)CC2)CC1 (stereo unspecified)	2.18
COc1ccc2c(c1)OCC(Cc1cc(C(=O)N3CCCC3)ccn1)C2 (stereo unspecified)	-0.675
CCNC(=O)[C@@H]1C[C@H](N)CN1Cc1ccc2cccc(Cl)c2n1	5.91
O=C(c1ccc(-n2cnnc2)cc1Cl)N1CCCC2(CCNC2)C1 (stereo unspecified)	-5.32
O=S(=O)(NCCn1cc(C2CCCNC2)nn1)c1ccc(Cl)cc1 (stereo unspecified)	-17.1
O=C(c1ccccn1)C1CCCN(c2nccc(CCC(F)(F)F)n2)C1 (stereo unspecified)	-4.27
CCc1cc(CN(C)C(=O)c2cnc3c(c2)nc(N)n3CC)on1	1.3
CCc1cc(N2CCC(N[C@@H]3CS(=O)(=O)C[C@H]3O)CC2)nc(N(C)C)n1	-0.157
CC(C)C1CN(Cc2nccn2C(C)C)CCC(=O)N1CC1CC1 (stereo unspecified)	-11
O=C(NCc1nncn1C1CCCCC1)C1COc2ccccc2O1 (stereo unspecified)	2.83

SMILES	cytotoxicity at 10 µM [%]
CC(C)Oc1cccc(Cc2nc3c([nH]2)CCCNC3=O)c1	-12.9
O=C(c1ccc2cccc(F)c2n1)N1CCN(CCn2cncn2)CC1	7.02
CCCc1cc(CNC2CCN(c3nc(C)cc(C)n3)CC2)on1	7.51
O=C(O)[C@@H]1CN(C(=O)CCc2ccccn2)C[C@H]1c1ccccc1	7.96
Cc1nn(CCC(=O)NC(C(=O)O)c2c(C)n[nH]c2C)c(C)c1C (stereo unspecified)	-2.72
CC(C)[C@H]1COC(=O)N1Cc1nccn1C1CC1	-15.4
O=C(NCCN1CCCC(CO)C1)c1ccc2scnc2c1 (stereo unspecified)	8.61
Cc1nc(CNCc2ccc(OC34CCCN(CC3)C4)cc2)n[nH]1 (stereo unspecified)	1.01
CC(C)(C)C(=O)NCCC1CN(Cc2ccccc2F)CCO1 (stereo unspecified)	-2.05
CNc1ncc(CN(C)Cc2cc(O)c3cc(C)cc(C)c3n2)cn1	-13.9
Cn1ccnc1CN(CCO)C(=O)C1CCN(C(=O)C2CC2)CC1	2.55
CC(=O)N1CCc2[nH]cnc2C12CCN(C(=O)CCn1cccn1)CC2	5.71
Cc1cc(C)c2c(NC(C)c3nncn3C3CCCC3)ncnc2n1 (stereo unspecified)	5.01
COCC1CCN(C(C(=O)O)c2c(F)cccc2OC(C)C)CC1 (stereo unspecified)	0.515
OCC1(Cc2ccc(F)cc2F)CCCN(Cc2ccncc2)C1 (stereo unspecified)	-3.44
CCCSc1ncc(-c2nccn2CCO)cn1	-12.9
COc1cc(N2CCN(Cc3ccc(C)o3)C(CCO)C2)nc(N)n1 (stereo unspecified)	2.8
CCc1cc(NCCNc2cccnc2)n2nccc2n1	-11.9
O=C1CCC(=O)N1c1nn(Cc2ccccc2)cc1Cl	-14.4
Fc1ccc(CCN2CCC(c3nnc(-c4cccnc4)o3)CC2)cc1	6.59
OC1CCCN(Cc2c(-c3ccco3)[nH]c3ncccc23)C1 (stereo unspecified)	-5.87
Cc1ncsc1-c1nnc(C2CCN(Cc3ccc(F)cc3)CC2)o1	3.52
COc1cccc(N2CCN(C(=O)CN(C)c3cnccn3)CC2)c1	-15.2

SMILES	cytotoxicity at 10 µM [%]
CC(=O)NC1CCCN(Cc2csc(-c3ncccn3)n2)C1 (stereo unspecified)	-13.1
CN1CCN(c2cc(CNC(=O)c3cnccn3)ccn2)CC1	-8.92
Cc1cc(CN2CCCC(Cn3cncn3)C2)on1 (stereo unspecified)	-25.2
Cc1n[nH]c(C2CN(CCc3cccs3)CCO2)n1 (stereo unspecified)	-15.8
CCCc1n[nH]c(C2CN(C(=O)c3ccnc(C4CC4)n3)CCO2)n1 (stereo unspecified)	-7.49
Cc1nn(C)c(C)c1C1CCCN1C(=O)c1cnc2n[nH]c(C)c2c1 (stereo unspecified)	-8.38
CCc1nc(C2CCCN2C(=O)CCNS(C)(=O)=O)no1 (stereo unspecified)	-1.77
CC(NC(=O)CCc1cccs1)c1nnc2n1CCC2 (stereo unspecified)	-4.22
Cc1ccc(N2CCCN(C(=O)CC3CCCO3)CC2)nn1 (stereo unspecified)	-3.68
CNC(=O)[C@@H](c1ccccc1OC)N1CCC[C@H]1C(=O)NC1CC1	-4.39
CC(C)Nc1nc(N2CCCC2)nc2c1CCN(S(C)(=O)=O)CC2	6.43
Cc1cccc(CN2CCO[C@@H]3CC(COc4ccccn4)C[C@H]32)n1 (stereo partly specified)	-3.31
Cc1ccc(N2C[C@@H]3OCCN(CC4CC4)[C@@H]3C2)nn1	3.59
Cn1ncc2c1CCCC2NCc1ccc(Br)s1 (stereo unspecified)	-4.41
Cc1ccc(CN2CCc3ncc(CNS(C)(=O)=O)n3CC2)o1	-9.9
Cc1ccc(C(=O)N2C[C@@H](OCc3cccnc3)[C@H]3OCCC[C@@H]32)o1	-2.52
Cc1oncc1C(=O)NCc1cc(=O)n2c(n1)CN(C(C)C)CCC2	2.45
COc1ccc(-c2cc(CN)nc3ccnn23)cc1	-5.75
O=C(NC1CCC(O)CC1)c1ccc2nc(-c3ccc(F)cc3)cn2c1 (stereo unspecified)	1.31
